{"source": "ChEMBL document CHEMBL5705906", "about": "(Nat Commun, 2017)", "key": {"BaF3 [1]": {"system": "BaF3", "experiment": "Inhibition of EGFR-C797S/T790M/del19 mutant in mouse BaF3 cells assessed as reduction in EGFR phosphorylation incubated for 6 hrs by Western blotting analysis", "type": "cell-based"}, "BaF3 [2]": {"system": "BaF3", "experiment": "Inhibition of EGFR-C797S/T790M/del19 mutant in mouse BaF3 cells assessed as reduction in Akt phosphorylation incubated for 6 hrs by Western blotting analysis", "type": "cell-based"}, "BaF3 [3]": {"system": "BaF3", "experiment": "Inhibition of EGFR-C797S/T790M/del19 mutant in mouse BaF3 cells assessed as reduction in ERK phosphorylation incubated for 6 hrs by Western blotting analysis", "type": "cell-based"}, "BaF3 [4]": {"system": "BaF3", "experiment": "Inhibition of EGFR-C797S/T790M/del19 mutant in mouse BaF3 cells assessed as reduction in S6 phosphorylation incubated for 6 hrs by Western blotting analysis", "type": "cell-based", "in_short": "(§1)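 Ba/F3 cells carrying the stated EGFR mutant were made IL-3-independent after 1 week of 7 µM blasticidin selection. They were grown in low-glucose DMEM with 10% FBS and exposed to inhibitor for 6 h. Cells were washed in cold PBS, lysed in SDS buffer (100 mM Tris, 1% SDS, 10% glycerol) and boiled 5 min. Protein was measured by BCA, run on SDS-PAGE, transferred to PVDF, blocked in 5% BSA or milk/TBS-T, and immunoblotted.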"}, "BaF3 [5]": {"system": "BaF3", "experiment": "Inhibition of EGFR-del19 mutant in mouse BaF3 cells assessed as inhibition of ERK phosphorylation at 10 to 1000 nM incubated for 6 hrs by Western blotting analysis", "type": "cell-based", "settings": "dose 10-1000 nM", "in_short": "as §1"}, "BaF3 [6]": {"system": "BaF3", "experiment": "Inhibition of EGFR-T790M/del19 mutant in mouse BaF3 cells assessed as inhibition of Akt phosphorylation at 10 to 1000 nM incubated for 6 hrs by Western blotting analysis", "type": "cell-based", "settings": "dose 10-1000 nM", "in_short": "as §1"}, "BaF3 [7]": {"system": "BaF3", "type": "cell-based", "settings": "Mus musculus, dose 10-1000 nM, time 6.0 hrs"}, "BaF3 [8]": {"system": "BaF3", "type": "cell-based", "settings": "Mus musculus, dose 10-1000 nM, time 6.0 hrs", "remark": "listed apart in the source"}, "BaF3 [9]": {"system": "BaF3", "experiment": "Inhibition of EGFR-C797S/T790M/L858R mutant in mouse BaF3 cells assessed as inhibition of EGFR phosphorylation at 10 to 1000 nM incubated for 6 hrs by Western blotting analysis", "type": "cell-based", "settings": "dose 10-1000 nM", "in_short": "(§2)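 Ba/F3 cells expressing EGFR-L858R-series mutants treated with inhibitors for 6 h. SDS lysates quantified by BCA, run on SDS-PAGE and blotted to PVDF. Probed for phospho-EGFR (Tyr1068), total EGFR and downstream phospho-proteins.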"}, "A-431": {"system": "A-431", "experiment": "Anticancer activity against human A-431 cells assessed as reduction in cell viability at IC50 concentration incubated for 72 hrs by CellTiter-Glo assay", "type": "functional, cell-based", "in_short": "(§3)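 Three-day CellTiter-Glo viability assay. Cells exposed to compound across a 10-dose range of 0.3 nM to 10 µM for 72 h. IC50 from nonlinear sigmoidal dose-response fit.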"}, "A549": {"system": "A549", "experiment": "Anticancer activity against human A549 cells assessed as reduction in cell viability at IC50 concentration incubated for 72 hrs by CellTiter-Glo assay", "type": "functional, cell-based", "in_short": "as §3"}, "NCI-H460": {"system": "NCI-H460", "experiment": "Anticancer activity against human NCI-H460 cells assessed as reduction in cell viability at IC50 concentration incubated for 72 hrs by CellTiter-Glo assay", "type": "functional, cell-based", "in_short": "as §3"}, "BaF3 [10]": {"system": "BaF3", "experiment": "Inhibition of EGFR-C797S/T790M/L858R mutant expressed in mouse BaF3 cells assessed as inhibition of ERK phosphorylation at 10 to 1000 nM incubated for 6 hrs by Western blotting analysis", "type": "cell-based", "settings": "dose 10-1000 nM", "in_short": "as §2"}, "PC-9 [11]": {"system": "PC-9", "experiment": "Inhibition of EGFR T790M/del19 mutant in human PC-9 cells assessed as reduction in ERK phosphorylation at 10 to 1000 nM by Western blotting analysis", "type": "cell-based", "settings": "dose 10-1000 nM"}, "PC-9 [12]": {"system": "PC-9", "experiment": "Anti-tumor activity against EGFR T790M/del19 mutant expressing gefitinib-resistant human PC-9 cells xenografted in Balb-c nu/nu mouse assessed as growth inhibition at 75 mg/kg, po administered for 42 days and measured for 3 times per week in presence of cetuximab", "type": "functional, organism-based", "settings": "time 42.0 day"}, "[13]": {"experiment": "Cytotoxicity against mouse Ba/F3 EGFR-Del19/T790M/C797S cells assessed as inhibition of cell viability by measuring fold change at 30 nM incubated for 72 hrs in presence of cetuximab by CellTiter-Glo assay relative to brigatinib alone", "type": "functional"}, "MGH121": {"system": "MGH121", "experiment": "Anti-tumor activity against human MGH121 cells expressing EGFR-C797S/T790M/del19 mutant xenografted in SCID-beige mouse assessed as tumor shrinkage at 75 mg/kg, po administered for 40 days and measured twice weekly", "type": "functional, organism-based", "settings": "time 40.0 day", "in_short": "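MGH121-res2 cells (EGFR-C797S/T790M/del19) implanted s.c. in SCID-beige mice. Randomized at mean tumour ~200 mm³. […] Tumour volume 0.5×length×width² and body weight measured twice weekly. N = 6, mean ± s.d. Mann-Whitney U test on day 42.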"}, "[14]": {"experiment": "Toxicity against Balb-c nu/nu mouse xenografted with human PC-9 cells expressing EGFR-C797S/T790M/del19 mutant assessed as change in body weight at 75 mg/kg, po administered for 15 days and measured twice weekly", "type": "organism-based", "settings": "in vivo, 360 h, time 15 day", "in_short": "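PC9 triple-mutant cells (6×10^6 in 100 µl 1:2 Matrigel) were implanted subcutaneously in Balb-c nu/nu mice. At a mean tumour volume of ~200 mm³, mice were randomized, excluding the top and bottom 5% by tumour size. […] Body weight was recorded twice weekly, n=6 per group, and tumours were resected on treatment day 15.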"}, "BaF3 [15]": {"system": "BaF3", "settings": "Mus musculus, dose 10-1000 nM"}, "BaF3 [16]": {"system": "BaF3", "settings": "Mus musculus, dose 10-1000 nM", "remark": "listed apart in the source"}, "BaF3 [17]": {"system": "BaF3", "settings": "Mus musculus, dose 10-1000 nM, time 6.0 hrs"}, "[18]": {"system": "Epidermal growth factor receptor (Homo sapiens), P00533 [UNDEFINED MUTATION]", "sequence (P00533 whole entry, looked up, change not shown)": "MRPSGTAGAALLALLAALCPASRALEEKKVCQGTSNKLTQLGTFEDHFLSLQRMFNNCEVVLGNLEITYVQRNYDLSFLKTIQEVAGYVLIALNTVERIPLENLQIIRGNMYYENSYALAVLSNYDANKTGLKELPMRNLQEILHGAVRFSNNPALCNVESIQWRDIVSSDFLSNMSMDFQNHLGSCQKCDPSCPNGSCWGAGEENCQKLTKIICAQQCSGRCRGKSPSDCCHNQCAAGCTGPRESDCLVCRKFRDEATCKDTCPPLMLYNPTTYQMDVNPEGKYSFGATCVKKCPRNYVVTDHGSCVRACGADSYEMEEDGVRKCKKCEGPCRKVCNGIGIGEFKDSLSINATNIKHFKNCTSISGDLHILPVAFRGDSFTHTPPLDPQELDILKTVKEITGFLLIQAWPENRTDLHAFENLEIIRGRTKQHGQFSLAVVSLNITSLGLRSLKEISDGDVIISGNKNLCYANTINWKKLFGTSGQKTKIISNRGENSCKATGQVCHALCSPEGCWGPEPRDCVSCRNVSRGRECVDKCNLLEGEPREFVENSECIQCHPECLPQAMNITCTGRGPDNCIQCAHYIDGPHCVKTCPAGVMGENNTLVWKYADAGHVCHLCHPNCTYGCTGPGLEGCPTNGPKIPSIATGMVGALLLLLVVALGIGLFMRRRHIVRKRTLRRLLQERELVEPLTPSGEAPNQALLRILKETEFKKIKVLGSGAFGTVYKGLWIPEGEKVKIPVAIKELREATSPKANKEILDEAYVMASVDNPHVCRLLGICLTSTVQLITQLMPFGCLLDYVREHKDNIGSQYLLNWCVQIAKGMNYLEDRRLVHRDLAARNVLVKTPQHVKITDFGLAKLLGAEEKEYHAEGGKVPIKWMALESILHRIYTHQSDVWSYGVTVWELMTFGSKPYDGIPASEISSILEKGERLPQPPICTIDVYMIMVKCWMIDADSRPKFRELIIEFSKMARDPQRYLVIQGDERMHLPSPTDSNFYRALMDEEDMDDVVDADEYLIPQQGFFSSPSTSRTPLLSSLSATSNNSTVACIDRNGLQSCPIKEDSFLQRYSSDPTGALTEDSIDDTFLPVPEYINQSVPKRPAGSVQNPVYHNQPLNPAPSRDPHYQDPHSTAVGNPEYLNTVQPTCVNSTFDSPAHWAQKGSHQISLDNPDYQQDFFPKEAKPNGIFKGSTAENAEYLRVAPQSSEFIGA", "settings": "PC-9, dose 10-1000 nM"}, "[19]": {"system": "Epidermal growth factor receptor (Homo sapiens), P00533 [UNDEFINED MUTATION]", "settings": "MGH121, dose 10-1000 nM"}, "[20]": {"system": "Epidermal growth factor receptor (Homo sapiens), P00533 [UNDEFINED MUTATION]", "settings": "MGH121, dose 10-1000 nM", "remark": "listed apart in the source"}, "[21]": {"system": "Epidermal growth factor receptor (Homo sapiens), P00533 [UNDEFINED MUTATION]", "settings": "PC-9, dose 10-1000 nM", "remark": "listed apart in the source"}, "PC-9 [22]": {"system": "PC-9", "settings": "Homo sapiens, dose 75.0 mg/kg, route po, time 15.0 day"}, "BaF3 [23]": {"system": "BaF3", "settings": "Mus musculus, dose 30-1000 nM, time 6.0 hrs"}, "[24]": {"system": "Epidermal growth factor receptor (Homo sapiens), P00533 [UNDEFINED MUTATION]", "settings": "PC-9, dose 500.0 nM, time 48.0 hrs"}, "PC-9 [25]": {"system": "PC-9", "settings": "Homo sapiens, dose 75.0 mg/kg, route po, time 60.0 day"}, "PC-9 [26]": {"system": "PC-9", "settings": "Homo sapiens, dose 75.0 mg/kg, route po, time 60.0 day", "remark": "listed apart in the source"}}, "note": "The source made the active and inactive calls. The rule behind the calls is not given here."}
{"smiles": "COc1cc(N2CCC(N3CCN(C)CC3)CC2)ccc1Nc1ncc(Cl)c(Nc2ccccc2P(C)(C)=O)n1", "note": "[BRIGATINIB]", "values": [{"measurement": "inhibition", "setting": "BaF3 [1]", "value": "Dose-Dependent Effect"}, {"measurement": "inhibition", "setting": "BaF3 [2]", "value": "Dose-Dependent Effect"}, {"measurement": "inhibition", "setting": "BaF3 [3]", "value": "Dose-Dependent Effect"}, {"measurement": "inhibition", "setting": "BaF3 [4]", "value": "Dose-Dependent Effect"}, {"measurement": "inhibition", "setting": "BaF3 [5]", "value": "Active"}, {"measurement": "inhibition", "setting": "BaF3 [6]", "value": "Active"}, {"measurement": "inhibition", "setting": "BaF3 [7]", "value": "Active"}, {"measurement": "inhibition", "setting": "BaF3 [8]", "value": "Active"}, {"measurement": "inhibition", "setting": "BaF3 [9]", "value": "Active"}, {"measurement": "Activity", "setting": "A-431", "value": "Active"}, {"measurement": "Activity", "setting": "A549", "value": "Active"}, {"measurement": "Activity", "setting": "NCI-H460", "value": "Active"}, {"measurement": "inhibition", "setting": "BaF3 [10]", "value": "Active"}, {"measurement": "inhibition", "setting": "PC-9 [11]", "value": "Active"}, {"measurement": "Activity", "setting": "PC-9 [12]", "value": "Active"}, {"measurement": "fold change (FC)", "setting": "[13]", "value": "~3"}, {"measurement": "Activity", "setting": "MGH121", "value": "Active"}, {"measurement": "Activity", "setting": "[14]", "value": "Non-Toxic"}, {"measurement": "inhibition", "setting": "BaF3 [15]", "value": "Dose-Dependent Effect"}, {"measurement": "inhibition", "setting": "BaF3 [16]", "value": "Dose-Dependent Effect"}, {"measurement": "inhibition", "setting": "BaF3 [17]", "value": "Active"}, {"measurement": "inhibition", "setting": "[18]", "value": "Active"}, {"measurement": "inhibition", "setting": "[19]", "value": "Active"}, {"measurement": "inhibition", "setting": "[20]", "value": "Active"}, {"measurement": "inhibition", "setting": "[21]", "value": "Active"}, {"measurement": "inhibition", "setting": "PC-9 [22]", "value": "Active"}, {"measurement": "inhibition", "setting": "BaF3 [23]", "value": "Active"}, {"measurement": "inhibition", "setting": "[24]", "value": "Active"}, {"measurement": "inhibition", "setting": "PC-9 [25]", "value": "Active"}, {"measurement": "inhibition", "setting": "PC-9 [26]", "value": "Active"}]}
